Source: ChEMBL document CHEMBL1123084, “Decomposition reactions of (hydroxyalkyl) nitrosoureas and related compounds: possible relationship to carcinogenicity” (J Med Chem, 1985)

Columns and labels:
Format in all cases: ADME
[1] = Half life in 0.10 M buffer, pH = 7.4
[2] = Half life in 0.067 M (D2O), pH = 7.4
[3] = Half life in 0.067 M buffer, pH = 7.4
[4] = Half life in 0.067 M (D20), pH = 6.5; conditions: 0.067 M (D2O)
Summary of the method: (§1)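 Compound at 0.02-0.03 M was decomposed in sealed vials at 37 °C. The pH 3.0 medium was perchloric acid; the other pH values used 0.067 M phosphate buffer (pH 5.5, 6.0, 6.5, 8.0). Loss of starting material was followed by HPLC, and half-life came from first-order ln concentration vs time plots.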

[5] = Half life in 0.067 M buffer, pH = 8; summary of the method: as §1
[6] = Half life in buffer
Summary of the method: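 Compound was dissolved in pH 7.4 phosphate buffer (0.067 or 0.1 M) in sealed vials at 37 °C. Loss of parent was monitored by HPLC, and the first-order half-life was derived from ln concentration vs time.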

[7] = Half life in 0.067 M (D20), pH = 6.0; conditions: 0.067 M (D2O); summary of the method: as §1
[8] = Half life in 0.10 M (D20), pH = 7.4; conditions: 0.10 M (D2O)
[9] = Half life in 0.067 M (D20), pH = 5.5; conditions: 0.067 M (D2O); summary of the method: as §1
[10] = Half life in 0.01 M HClO4, pH = 3.0; summary of the method: as §1

For `CC(O)CN(N=O)C(N)=O` (stereo unspecified), which half-life [1] is on record?
Its half-life is 20 min.

And the half-life [2]?
Its half-life is 70 min.

What about the half-life ([3]; 0.067 M buffer) of the same molecule?
The half-life was 14.5 min.

What about the T1/2 ([3]; buffer) of the same molecule?
Its T1/2 is 9.5 min.

And the half-life [4]?
Its half-life is 26 min.

And the half-life [5]?
The half-life was 6.5 min.

What about the half-life [6] of the same molecule?
Its half-life is 15 min.

And the half-life [7]?
The half-life was 120 min.

What about the half-life [8] of the same molecule?
The half-life was 37.2 min.

And the half-life [9]?
Its half-life is 410 min.

What about the half-life [10] of the same molecule?
Its half-life is 600 min.
